Results: ChEMBL document CHEMBL1123706, “Design of alternate substrate inhibitors of serine proteases. Synergistic use of alkyl substitution to impede enzyme-catalyzed deacylation” (J Med Chem, 1987)

Legend:
Neutrophil elastase = molecular target: T1, Neutrophil elastase (Homo sapiens, UniProt P08246); assay: Binding affinity against human leukocyte elastase was determined
T1 sequence (P08246 whole entry): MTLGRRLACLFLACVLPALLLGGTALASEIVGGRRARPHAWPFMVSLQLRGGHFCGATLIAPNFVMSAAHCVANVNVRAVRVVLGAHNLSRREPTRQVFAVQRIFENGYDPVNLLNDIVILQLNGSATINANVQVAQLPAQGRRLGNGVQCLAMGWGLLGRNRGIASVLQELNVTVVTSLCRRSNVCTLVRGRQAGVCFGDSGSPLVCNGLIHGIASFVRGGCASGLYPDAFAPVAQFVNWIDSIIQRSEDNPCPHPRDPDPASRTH
In short: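 Elastase purified from human leukocytes and assayed by the progress-curve method. Enzyme turnover of a fluorogenic coumarin substrate at about 0.04 Km served as a probe of free enzyme. Buffer was 25 mM K+ HEPES, 1 M NaCl, 0.1% Brij 35, pH 7.8, 25 °C. Read-out was fluorescence at 400 nm excitation and 505 nm emission.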

[1] = molecular target: T2, Neutrophil elastase (Homo sapiens) (UniProt P08246)
T2 sequence (whole entry): T1 sequence (P08246 whole entry)

[2] = molecular target: T2, Neutrophil elastase (Homo sapiens); assay: Rate of deacylation by human leukocyte elastase
In short: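 Otherwise, acyl enzyme was prepared and isolated on Sephadex G-25 at low pH. Deacylation was followed as the return of activity after dilution into assay buffer containing fluorogenic substrate.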

Row | Compound | Ki (Neutrophil elastase) | k1 [1] | k off [2]
1 | CCNc1nc2ccccc2c(=O)o1 | 51 nM | – | –
2 | CC(C)Nc1nc2ccccc2c(=O)o1 | 52 nM | 59000 M⁻¹ s⁻¹ | 0.003 s⁻¹
3 | Nc1nc2ccccc2c(=O)o1 | 63000 nM | – | –
4 | CCc1cccc2nc(N)oc(=O)c12 | 5100 nM | – | –
5 | CCC(C)Nc1nc2ccccc2c(=O)o1 (centres undefined) | 43 nM | – | –
6 | CCCCNc1nc2ccccc2c(=O)o1 | 84 nM | – | –
7 | CCCCCCNc1nc2ccccc2c(=O)o1 | 3600 nM | – | –
8 | CNc1nc2cccc(C)c2c(=O)o1 | 31000 nM | 4800 M⁻¹ s⁻¹ | 0.15 s⁻¹
9 | CCCNc1nc2ccccc2c(=O)o1 | 91 nM | – | –
10 | CNc1nc2ccccc2c(=O)o1 | 6900 nM | – | –

Molecules with a lower Ki (Neutrophil elastase), results first:

Row | Ki (Neutrophil elastase) | k1 [1] | k off [2] | Compound
11 | 34 nM | – | – | CCNc1nc2cccc(C)c2c(=O)o1
12 | 4.2 nM | 130000 M⁻¹ s⁻¹ | 0.00053 s⁻¹ | CCCCNc1nc2cccc(CC)c2c(=O)o1
13 | 1.5 nM | – | – | Cc1cccc2nc(NC(C)C)oc(=O)c12
14 | 23 nM | – | – | CCCCNc1nc2cccc(C)c2c(=O)o1
15 | 0.94 nM | – | – | CCc1cccc2nc(NC(C)C)oc(=O)c12
16 | 6 nM | 56000 M⁻¹ s⁻¹ | 0.00034 s⁻¹ | CCCNc1nc2cccc(C)c2c(=O)o1
